Experimental data as given in ChEMBL document CHEMBL1926550, “Synthesis and antibacterial activity of naphthyridone derivatives containing mono/difluoro-methyloxime pyrrolidine scaffolds” (2012).
≈ marks a conversion by molar mass, not a printed value.

These compounds were tested on Staphylococcus aureus (assay: Antibacterial activity against methicillin-resistant Staphylococcus aureus 10-2 after 18 hrs by two fold serial dilution method). Conditions: 10-2, 18 h.
Type: functional
Method in brief: (§1)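 Agar two-fold serial dilution in melted Mueller-Hinton agar, 128 to 0.008 μg/mL. Plates inoculated with 10⁴ cfu, incubated 35 °C for 18 h. MIC taken as lowest concentration giving no visible growth on the plate.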

SMILES	MIC
NCC1CN(c2nc3c(cc2F)c(=O)c(C(=O)O)cn3C2CC2)C/C1=N\OCF (racemic)	2 mg/L (≈ 4.91 µM)

What follows are compounds tested on Staphylococcus aureus (assay: Antibacterial activity against methicillin-sensitive Staphylococcus aureus 10-3 after 18 hrs by two fold serial dilution method). Conditions: 10-3, 18 h.
Type: functional
Method in brief: (§2)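 Agar two-fold serial dilution in melted Mueller-Hinton agar, final concentrations 128 down to 0.008 μg/mL. Plates inoculated with 10⁴ cfu and incubated at 35 °C for 18 h. MIC taken as the lowest concentration giving no visible growth on the plate.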

SMILES	MIC
NCC1CN(c2nc3c(cc2F)c(=O)c(C(=O)O)cn3C2CC2)C/C1=N\OCF (racemic)	0.03 mg/L (≈ 0.0736 µM)

The compounds below were run on Staphylococcus aureus (assay: Antibacterial activity against methicillin-resistant Staphylococcus aureus 10-2 infected KM mouse systemic infection model assessed as decrease in mouse mortality administered orally twice after 1 and 4 hrs post infection measured up to 7 days). Conditions: 10-2, po.
Type: functional
Method in brief: (§3)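 Strains grown on MH agar at 35 °C for 18 h, suspended in gastric mucin. Male KM mice (19–21 g), groups of 10, infected intraperitoneally with 0.5 mL at 5–10× MLD. Four oral dose levels per drug at 1 and 4 h post infection. Mortality followed 7 days; ED50 with 95% confidence limits by Bliss method.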

SMILES	ED50
NCC1CN(c2nc3c(cc2F)c(=O)c(C(=O)O)cn3C2CC2)C/C1=N\OCF (racemic)	16.9 mg/kg

The compounds below were run on Pseudomonas aeruginosa (assay: Antibacterial activity against Pseudomonas aeruginosa 10-1 infected KM mouse systemic infection model assessed as decrease in mouse mortality administered orally twice after 1 and 4 hrs post infection measured up to 7 days). Conditions: 10-1, po.
Type: functional
Method in brief: as §3

SMILES	ED50
NCC1CN(c2nc3c(cc2F)c(=O)c(C(=O)O)cn3C2CC2)C/C1=N\OCF (racemic)	39.3 mg/kg

Each compound was assayed on Pseudomonas aeruginosa (assay: Antibacterial activity against Pseudomonas aeruginosa 10-3 after 18 hrs by two fold serial dilution method). Conditions: 10-3, 18 h.
Type: functional
Method in brief: as §2

SMILES	MIC
NCC1CN(c2nc3c(cc2F)c(=O)c(C(=O)O)cn3C2CC2)C/C1=N\OCF (racemic)	4 mg/L (≈ 9.82 µM)

What follows are compounds tested on Enterococcus faecalis (assay: Antibacterial activity against Enterococcus faecalis 09-2 after 18 hrs by two fold serial dilution method). Conditions: 09-2, 18 h.
Type: functional
Method in brief: as §2

SMILES	MIC
NCC1CN(c2nc3c(cc2F)c(=O)c(C(=O)O)cn3C2CC2)C/C1=N\OCF (racemic)	32 mg/L (≈ 78.6 µM)

The compounds below were run on Staphylococcus aureus (assay: Antibacterial activity against methicillin-resistant Staphylococcus aureus 10-1 after 18 hrs by two fold serial dilution method). Conditions: 10-1, 18 h.
Type: functional
Method in brief: as §1

SMILES	MIC
NCC1CN(c2nc3c(cc2F)c(=O)c(C(=O)O)cn3C2CC2)C/C1=N\OCF (racemic)	32 mg/L (≈ 78.6 µM)

The compounds below were run on Enterococcus faecium (assay: Antibacterial activity against Enterococcus faecium 09-2 after 18 hrs by two fold serial dilution method). Conditions: 09-2, 18 h.
Type: functional
Method in brief: as §2

SMILES	MIC
NCC1CN(c2nc3c(cc2F)c(=O)c(C(=O)O)cn3C2CC2)C/C1=N\OCF (racemic)	32 mg/L (≈ 78.6 µM)

The compounds below were run on Staphylococcus aureus (assay: Antibacterial activity against methicillin-sensitive Staphylococcus aureus 10-1 after 18 hrs by two fold serial dilution method). Conditions: 10-1, 18 h.
Type: functional
Method in brief: as §2

SMILES	MIC
NCC1CN(c2nc3c(cc2F)c(=O)c(C(=O)O)cn3C2CC2)C/C1=N\OCF (racemic)	0.06 mg/L (≈ 0.147 µM)

These compounds were tested on Enterococcus faecium (assay: Antibacterial activity against Enterococcus faecium 09-3 after 18 hrs by two fold serial dilution method). Conditions: 09-3, 18 h.
Type: functional
Method in brief: as §2

SMILES	MIC
NCC1CN(c2nc3c(cc2F)c(=O)c(C(=O)O)cn3C2CC2)C/C1=N\OCF (racemic)	16 mg/L (≈ 39.3 µM)

These compounds were tested on Staphylococcus epidermidis (assay: Antibacterial activity against methicillin-resistant Staphylococcus epidermidis 10-2 after 18 hrs by two fold serial dilution method). Conditions: 10-2, 18 h.
Type: functional
Method in brief: as §1

SMILES	MIC
NCC1CN(c2nc3c(cc2F)c(=O)c(C(=O)O)cn3C2CC2)C/C1=N\OCF (racemic)	1 mg/L (≈ 2.45 µM)

Each compound was assayed on Escherichia coli (assay: Antibacterial activity against Escherichia coli ATCC 25922 after 18 hrs by two fold serial dilution method). Conditions: ATCC 25922, 18 h.
Type: functional
Method in brief: as §2

SMILES	MIC
NCC1CN(c2nc3c(cc2F)c(=O)c(C(=O)O)cn3C2CC2)C/C1=N\OCF (racemic)	0.008 mg/L (≈ 0.0196 µM)

The compounds below were run on Staphylococcus aureus (assay: Antibacterial activity against Staphylococcus aureus ATCC 25923 after 18 hrs by two fold serial dilution method). Conditions: ATCC 25923, 18 h.
Type: functional
Method in brief: as §2

SMILES	MIC
NCC1CN(c2nc3c(cc2F)c(=O)c(C(=O)O)cn3C2CC2)C/C1=N\OCF (racemic)	0.015 mg/L (≈ 0.0368 µM)

Each compound was assayed on Staphylococcus aureus (assay: Antibacterial activity against methicillin-sensitive Staphylococcus aureus 10-6 after 18 hrs by two fold serial dilution method). Conditions: 10-6, 18 h.
Type: functional
Method in brief: as §2

SMILES	MIC
NCC1CN(c2nc3c(cc2F)c(=O)c(C(=O)O)cn3C2CC2)C/C1=N\OCF (racemic)	0.5 mg/L (≈ 1.23 µM)

What follows are compounds tested on Escherichia coli (assay: Antibacterial activity against Escherichia coli 09-3 after 18 hrs by two fold serial dilution method). Conditions: 09-3, 18 h.
Type: functional
Method in brief: as §2

SMILES	MIC
NCC1CN(c2nc3c(cc2F)c(=O)c(C(=O)O)cn3C2CC2)C/C1=N\OCF (racemic)	32 mg/L (≈ 78.6 µM)

The compounds below were run on Staphylococcus aureus (assay: Antibacterial activity against methicillin-sensitive Staphylococcus aureus 10-4 after 18 hrs by two fold serial dilution method). Conditions: 10-4, 18 h.
Type: functional
Method in brief: as §2

SMILES	MIC
NCC1CN(c2nc3c(cc2F)c(=O)c(C(=O)O)cn3C2CC2)C/C1=N\OCF (racemic)	0.25 mg/L (≈ 0.614 µM)

Each compound was assayed on Staphylococcus epidermidis (assay: Ratio of gemifloxacin ED50 to compound ED50 for methicillin-resistant Staphylococcus epidermidis 10-4 infected KM mouse systemic infection model). Conditions: not given.
Type: functional

SMILES	Ratio ED50
NCC1CN(c2nc3c(cc2F)c(=O)c(C(=O)O)cn3C2CC2)C/C1=N\OCF (racemic)	3

Each compound was assayed on Staphylococcus aureus (assay: Antibacterial activity against methicillin-resistant Staphylococcus aureus 10-4 after 18 hrs by two fold serial dilution method). Conditions: 10-4, 18 h.
Type: functional
Method in brief: as §1

SMILES	MIC
NCC1CN(c2nc3c(cc2F)c(=O)c(C(=O)O)cn3C2CC2)C/C1=N\OCF (racemic)	64 mg/L (≈ 157 µM)

These compounds were tested on Staphylococcus epidermidis (assay: Antibacterial activity against methicillin-sensitive Staphylococcus epidermidis 10-1 after 18 hrs by two fold serial dilution method). Conditions: 10-1, 18 h.
Type: functional
Method in brief: as §2

SMILES	MIC
NCC1CN(c2nc3c(cc2F)c(=O)c(C(=O)O)cn3C2CC2)C/C1=N\OCF (racemic)	32 mg/L (≈ 78.6 µM)

What follows are compounds tested on Klebsiella pneumoniae (assay: Antibacterial activity against Klebsiella pneumoniae 10-1 after 18 hrs by two fold serial dilution method). Conditions: 10-1, 18 h.
Type: functional
Method in brief: as §2

SMILES	MIC
NCC1CN(c2nc3c(cc2F)c(=O)c(C(=O)O)cn3C2CC2)C/C1=N\OCF (racemic)	0.03 mg/L (≈ 0.0736 µM)

These compounds were tested on Escherichia coli (assay: Antibacterial activity against Escherichia coli 09-1 after 18 hrs by two fold serial dilution method). Conditions: 09-1, 18 h.
Type: functional
Method in brief: as §2

SMILES	MIC
NCC1CN(c2nc3c(cc2F)c(=O)c(C(=O)O)cn3C2CC2)C/C1=N\OCF (racemic)	32 mg/L (≈ 78.6 µM)

Each compound was assayed on Klebsiella pneumoniae (assay: Antibacterial activity against Klebsiella pneumoniae 10-3 after 18 hrs by two fold serial dilution method). Conditions: 10-3, 18 h.
Type: functional
Method in brief: as §2

SMILES	MIC
NCC1CN(c2nc3c(cc2F)c(=O)c(C(=O)O)cn3C2CC2)C/C1=N\OCF (racemic)	0.5 mg/L (≈ 1.23 µM)

These compounds were tested on Enterococcus faecium (assay: Antibacterial activity against Enterococcus faecium 09-1 after 18 hrs by two fold serial dilution method). Conditions: 09-1, 18 h.
Type: functional
Method in brief: as §2

SMILES	MIC
NCC1CN(c2nc3c(cc2F)c(=O)c(C(=O)O)cn3C2CC2)C/C1=N\OCF (racemic)	32 mg/L (≈ 78.6 µM)
